The values that follow come from ChEMBL document CHEMBL3272084, “Adamantane and protoadamantanealkanamines as potential anti-Parkinson agents” (J Med Chem, 1976).

The nature of series [1]: Acute toxicity in ip dosed albino CFW mouse assessed as mortality measured over 48 hrs. The settings on record: albino CFW, in vivo. It counts as organism-based.
The nature of series [2]: Acute toxicity in po dosed albino CFW mouse assessed as mortality measured over 48 hrs. To be noted: albino CFW, in vivo. It counts as organism-based.
Series [3] relates to Mus musculus. Nature of the series: Antiparkinsonian activity in CFW mouse assessed as reversal of reserpine-induced catalepsy at 0.20 mmol/kg, sc measured every 30 mins up to 1.5 hrs. It counts as functional, organism-based.
In series [4] the test system is Mus musculus. The experiment in a line: Antidepressant activity in CFW mouse assessed as reversal of reserpine-induced hypothermia by measuring temperature index at 0.20 mmol/kg, sc measured every 30 mins up to 1.5 hrs. It counts as functional, organism-based.
The test system of series [5] is Rattus norvegicus. Nature of the series: Antiparkinsonian activity in Wistar rat assessed as reversal of reserpine-induced catalepsy at 0.21 mmol/kg, po measured every 30 mins up to 1.5 hrs. In kind it is functional, organism-based.
Series [6] has as its system Mus musculus. The experiment in a line: Antiparkinsonian activity in CFW mouse assessed as reversal of reserpine-induced catalepsy at 0.21 mmol/kg, sc measured every 30 mins up to 1.5 hrs. In kind it is functional, organism-based.
Series [7] deals with Mus musculus. The experiment in a line: Antidepressant activity in CFW mouse assessed as reversal of reserpine-induced hypothermia by measuring temperature index at 0.21 mmol/kg, sc measured every 30 mins up to 1.5 hrs. It counts as functional.
The test system of series [8] is Rattus norvegicus. Nature of the series: Antiparkinsonian activity in Wistar rat assessed as reversal of reserpine-induced catalepsy at 0.14 mmol/kg, po measured every 30 mins up to 1.5 hrs. It counts as functional, organism-based.
In series [9] the test system is Mus musculus. The experiment in a line: Antidepressant activity in CFW mouse assessed as reversal of reserpine-induced hypothermia by measuring temperature index at 0.07 mmol/kg, sc measured every 30 mins up to 1.5 hrs. In kind it is functional.
Series [10] has as its system Mus musculus. The experiment in a line: Antiparkinsonian activity in CFW mouse assessed as reversal of reserpine-induced catalepsy at 0.07 mmol/kg, sc measured every 30 mins up to 1.5 hrs. In kind it is functional, organism-based. An outline of the steps: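 Groups of five CFW mice were given reserpine 4 mg/kg sc, and catalepsy was assessed 2.5 h later. Reversal was scored 0–5: 0 no effect, 1 marginal, 2 significant, 3 marked, 4 approaching complete, 5 complete reversal.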

Series [11] deals with Rattus norvegicus. The experiment in a line: Antiparkinsonian activity in Wistar rat assessed as reversal of reserpine-induced catalepsy at 0.15 mmol/kg, po measured every 30 mins up to 1.5 hrs. In kind it is functional, organism-based.
In series [12] the test system is Mus musculus. Nature of the series: Antidepressant activity in CFW mouse assessed as reversal of reserpine-induced hypothermia by measuring temperature index at 0.04 mmol/kg, sc measured every 30 mins up to 1.5 hrs. It counts as functional.
Series [13] concerns Mus musculus. Nature of the series: Antiparkinsonian activity in CFW mouse assessed as reversal of reserpine-induced catalepsy at 0.15 mmol/kg, sc measured every 30 mins up to 1.5 hrs. It counts as functional, organism-based.
In series [14] the test system is Rattus norvegicus. Nature of the series: Antiparkinsonian activity in Wistar rat assessed as reversal of reserpine-induced catalepsy at 0.13 mmol/kg, po measured every 30 mins up to 1.5 hrs. It counts as functional, organism-based.
Series [15] has as its system Mus musculus. Nature of the series: Antiparkinsonian activity in CFW mouse assessed as reversal of reserpine-induced catalepsy at 0.13 mmol/kg, sc measured every 30 mins up to 1.5 hrs. It counts as functional, organism-based.
The test system of series [16] is Mus musculus. Nature of the series: Antidepressant activity in CFW mouse assessed as reversal of reserpine-induced hypothermia by measuring temperature index at 0.13 mmol/kg, sc measured every 30 mins up to 1.5 hrs. In kind it is functional, organism-based.
The test system of series [17] is Mus musculus. Nature of the series: Antiparkinsonian activity in CFW mouse assessed as reversal of reserpine-induced catalepsy at 0.17 mmol/kg, sc measured every 30 mins up to 1.5 hrs. In kind it is functional, organism-based.
The test system of series [18] is Mus musculus. The experiment in a line: Antidepressant activity in CFW mouse assessed as reversal of reserpine-induced hypothermia by measuring temperature index at 0.17 mmol/kg, sc measured every 30 mins up to 1.5 hrs. It counts as functional.
For series [19], the system named is Rattus norvegicus. Nature of the series: Potency index, ratio of compound to amantadine for antiparkinsonian activity in po dosed Wistar rat assessed as reversal of reserpine-induced catalepsy. In kind it is functional.
In series [20] the test system is Mus musculus. Nature of the series: Antiparkinsonian activity in CFW mouse assessed as reversal of reserpine-induced catalepsy at 0.14 mmol/kg, sc measured every 30 mins up to 1.5 hrs. In kind it is functional, organism-based.
Series [21] has as its system Mus musculus. The experiment in a line: Antidepressant activity in CFW mouse assessed as reversal of reserpine-induced hypothermia by measuring temperature index at 0.14 mmol/kg, sc measured every 30 mins up to 1.5 hrs. In kind it is functional.
For series [22], the system named is Mus musculus. The experiment in a line: Antiparkinsonian activity in CFW mouse assessed as reversal of reserpine-induced catalepsy at 0.32 mmol/kg, sc measured every 30 mins up to 1.5 hrs. In kind it is functional, organism-based.
Series [23] deals with Mus musculus. The experiment in a line: Antidepressant activity in CFW mouse assessed as reversal of reserpine-induced hypothermia by measuring temperature index at 0.32 mmol/kg, sc measured every 30 mins up to 1.5 hrs. In kind it is functional, organism-based.
The subject of series [24] is Mus musculus. The experiment in a line: Antidepressant activity in CFW mouse assessed as reversal of reserpine-induced hypothermia by measuring temperature index at 0.15 mmol/kg, sc measured every 30 mins up to 1.5 hrs. In kind it is functional.
The test system of series [25] is Mus musculus. The experiment in a line: Antiparkinsonian activity in CFW mouse assessed as reversal of reserpine-induced catalepsy at 0.16 mmol/kg, sc measured every 30 mins up to 1.5 hrs. It counts as functional, organism-based.
The test system of series [26] is Mus musculus. Nature of the series: Antidepressant activity in CFW mouse assessed as reversal of reserpine-induced hypothermia by measuring temperature index at 0.16 mmol/kg, sc measured every 30 mins up to 1.5 hrs. In kind it is functional.

Structures are written as SMILES. Calls of active or inactive are those of the source. The rule behind the calls is not given here.

In general, LD50 refers to the dose at which mortality reaches 50%.

For `CN(C)CC1(O)CC2CC3CC(C2)C1C3.Cl` (stereo not drawn), the values for the LD50 at 48 h in series [1] and in [2] were 1200 µmol/kg and 1600 µmol/kg, respectively. The outcome with Mus musculus [3] and in the series on Mus musculus [4] was inactive.
As for `NC12CC3CC(CC(C3)C1)C2` [AMANTADINE], in the series with Rattus norvegicus [5], the outcome was Active. For the same compound, the outcome in the series on Mus musculus [6] was inactive. Further, the Activity in the series on Mus musculus [7] is 5.
As for `CNCC12CC3CC(CC(C3)C1c1ccccc1)C2.Cl` (stereo not drawn), the result in the series on Rattus norvegicus [8] and in the series on Mus musculus [10] was inactive. The Activity with Mus musculus [9] amounted to 5.
In the case of `CNCCC12CC3CC(CC(C3)C1Cl)C2.Cl` (stereo not drawn), the 50% lethal dose (LD50) at 48 h was 600 µmol/kg in series [1] and 1500 µmol/kg in series [2]. In addition, the outcome with Rattus norvegicus [11] and in the series on Mus musculus [13] was Active. For the same compound, the Activity with Mus musculus [12] is recorded as >10.
On to `CN(C)CC12CC3CC(CC(C3)C1Br)C2.Cl` (stereo not drawn), for which the values for the LD50 at 48 h in series [1] and in series [2] were 500 µmol/kg and 1300 µmol/kg, respectively. Besides, the result with Rattus norvegicus [14] was Active. Also, the result in the series with Mus musculus [15] and in the series on Mus musculus [16] was inactive.
On to `CNCC12CC3CC(CC(C3)C1Br)C2.Cl` (stereo not drawn), for which the outcome in the series with Mus musculus [17] and in the series on Rattus norvegicus [8] was Active. Moreover, in the series with Mus musculus [18], the Activity is listed as 5. Further, the LD50 at 48 h in [1] and in [2] was 1000 µmol/kg in each case. The Ratio with Rattus norvegicus [19] came to 2.
With `CN1CCN(CC2(O)CC3CC4CC(C3)C2C4)CC1.Cl` (stereo not drawn), the LD50 at 48 h in [1] stood at 900 µmol/kg; in series [2], 2400 µmol/kg. Also, the Activity in the series on Mus musculus [9] is recorded as 5. In addition, the result in the series with Mus musculus [13] was inactive.
On to `CNCC1CC2CC3CC(C2)C1C3.O=C(O)/C=C\C(=O)O` (stereo not drawn), for which the figures for the LD50 at 48 h in [1] and in series [2] were 500 µmol/kg and 1000 µmol/kg, respectively. Also, the result in the series on Mus musculus [20] was inactive. Moreover, the Activity with Mus musculus [21] amounted to 5.
For `CNCC1(O)CC2CC3CC(C2)C1C3.O=C(O)/C=C\C(=O)O` (stereo not drawn), the LD50 at 48 h was found to be 1900 µmol/kg in series [1] and 3900 µmol/kg in series [2]. Besides, the result in the series on Mus musculus [22] and in the series with Mus musculus [23] was inactive.
On to `c1ccc(CCNC2CC3CC4CC(C3)C2C4)cc1` (stereo in doubt; 13), for which, in the series on Rattus norvegicus [8], the result was Active. Further, the outcome in the series on Mus musculus [10] was inactive.
As to `CN1CCN(CC23CC4CC(CC(C4)C2O)C3)CC1.Cl` (stereo not drawn), the LD50 at 48 h in [1] stood at 900 µmol/kg; in [2], 1200 µmol/kg. The Activity in the series with Mus musculus [24] was found to be 5. Also, the outcome in the series on Mus musculus [13] was inactive.
`Cl.Clc1ccc(CNC2CC3CC4CC(C3)C2C4)cc1` (stereo not drawn): the LD50 at 48 h was 600 µmol/kg in series [1] and 1900 µmol/kg in series [2]. Further, the result in the series with Mus musculus [25] was inactive. For the same compound, the Activity in the series on Mus musculus [26] is 5.
